ERAP1 HTS inh – human ERAP1 aminopeptidase inhibitors, primary screen, biochemical, single point, plate reader. Endoplasmic reticulum aminopeptidase 1 (Homo sapiens), Q9NZ08. recombinant ERAP1, Leu-AMC fluorescence, 60 min. inhibition, % at 10.7 µM. 340,000 compounds, 0.15% hits;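 active = mean replicate inhibition of at least 30%, or all replicates individually reaching that 30% level; inactive = mean below 30% and not every replicate reaching it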;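 note: 0% = neutral control wells and 100% = L-leucinethiol positive control wells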
Target sequence (Q9NZ08 whole entry, looked up): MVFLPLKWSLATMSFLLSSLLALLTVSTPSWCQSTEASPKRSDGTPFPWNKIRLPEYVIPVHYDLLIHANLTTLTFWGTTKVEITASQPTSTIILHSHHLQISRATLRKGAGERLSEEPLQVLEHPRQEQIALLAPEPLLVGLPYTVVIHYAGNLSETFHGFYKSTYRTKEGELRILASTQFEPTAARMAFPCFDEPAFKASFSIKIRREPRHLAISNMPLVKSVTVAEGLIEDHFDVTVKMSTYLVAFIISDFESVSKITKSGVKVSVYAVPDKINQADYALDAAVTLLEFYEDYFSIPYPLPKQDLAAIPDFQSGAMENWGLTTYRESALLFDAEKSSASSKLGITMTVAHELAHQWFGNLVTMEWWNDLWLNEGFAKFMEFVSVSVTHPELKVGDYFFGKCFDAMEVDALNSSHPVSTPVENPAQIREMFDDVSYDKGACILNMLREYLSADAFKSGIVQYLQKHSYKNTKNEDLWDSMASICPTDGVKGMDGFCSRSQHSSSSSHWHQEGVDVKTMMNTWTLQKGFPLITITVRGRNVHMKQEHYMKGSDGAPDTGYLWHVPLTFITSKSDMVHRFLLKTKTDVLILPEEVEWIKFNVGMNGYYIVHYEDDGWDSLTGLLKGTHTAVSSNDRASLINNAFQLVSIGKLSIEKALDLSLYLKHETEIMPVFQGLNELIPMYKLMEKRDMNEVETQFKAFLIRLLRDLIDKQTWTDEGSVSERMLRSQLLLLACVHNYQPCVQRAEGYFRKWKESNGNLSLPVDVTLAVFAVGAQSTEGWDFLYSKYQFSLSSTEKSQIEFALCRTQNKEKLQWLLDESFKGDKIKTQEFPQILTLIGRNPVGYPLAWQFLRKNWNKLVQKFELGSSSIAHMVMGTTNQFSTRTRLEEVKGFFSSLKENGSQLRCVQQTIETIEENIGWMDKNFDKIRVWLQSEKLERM
Ecoli rRNA inh – reduced GFP signal of wild-type E. coli, primary screen, bacterial rRNA inhibitor project, GFP/RFP fluorescence, OD600, single point. AID 720706, 2013. E. coli WT GFP vs humanized-ribosome RFP mutants, 24 h; active compounds read low; DMSO median 0, no signal -100. 350,000 compounds, 1.6% hits. GFP signal change (wild-type ribosome), % (test concentration not listed);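 active = significant combined selectivity score with lowered wild-type GFP, culture density cut under 30%, mutant RFP and density less affected; inactive = any of these conditions unmet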
PGC1a acetyl inh – inhibitors of PGC1a acetylation signal, primary screen, cell-based, U2OS, AlphaScreen, inhibitor mode. AlphaScreen anti-acetyl-lysine; with virally co-expressed GCN5 acetyltransferase. inhibition, % at 15.6 µM. 350,000 compounds, 0.17% hits. AID 651687, 2012;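 active = every replicate shows inhibition of at least 40%; inconclusive = mean inhibition at least 40% but some replicate below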;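 note: 0% = neutral control wells and 100% = positive control wells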
FGF22 binding – binders of human FGF22 protein, primary screen, FGF22 synaptogenesis inhibitor project, biophysical, thermal shift, single point; AID 651658, 2012; Fibroblast growth factor 22 (Homo sapiens), Q9HCT0; recombinant FGF22 thermal shift, SYPRO orange fluorescence; percent of sucrose octasulfate shift, DMSO zero; 340,000 compounds, 1.5% hits; activity (Tm shift, normalised), % at 9.99 µM;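 active = mean Tm shift, scaled 0 neutral to 100 positive control, at about 1.3% or above, every replicate too, limit read from the data; inconclusive = no clear call, values can overlap the other calls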
Env fusion inh – inhibitors of HIV-1 Env-driven cell-cell fusion, primary screen, HeLa-JRFL effector, CEM21 target cells, luciferase; inhibition, % at 12.3 µM; 360,000 compounds, 1.1% hits; AID 651610, 2012;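 active = mean replicate inhibition score of at least 50 and every replicate individually at or above 50; inconclusive = only one of the two criteria met; inactive = mean below 50 and not all replicates reaching 50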;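 note: 0% = plate neutral controls and 100% = maraviroc near 300 nM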
Cneo AK release – Cryptococcus neoformans cell lysis inducers, primary screen, AK release luminescence, single concentration; lysis activity, % at 15 µM; C. neoformans lysis, adenylate kinase release luminescence, 4 h; normalised: neutral wells 0, clomiphene wells 100; 360,000 compounds, 0.2% hits; AID 651654, 2012;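 active = mean lysis activity across replicates of at least 80%, whatever share of replicates individually reach that level; inactive = mean lysis activity below 80%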
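Assay system: Cryptococcus neoformans yeast cells / Dosing: single-point compound dose / Timing: 4 h at 37 °C static, read 1 h later / Measured by: luminescence of released adenylate kinase using an AK detection reagent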
Active calls of the source: *; ? = inconclusive; . = no result shown; ! = a repeat was not active; [ ] = remark or other dose. In the library only some 3.5% were active in any assay of this set; here they are far more common.

SMILES	ERAP1 HTS inh	Ecoli rRNA inh	PGC1a acetyl inh	FGF22 binding	Env fusion inh	Cneo AK release
CC(C)NC(=O)N(C)C[C@@H]1Oc2ccc(NC(=O)C3CC3)cc2CC(=O)N([C@H](C)CO)C[C@H]1C	.	7	6	.	62*[16.7 µM]	.
CCCN1CCN(C(=O)C2CCN(S(=O)(=O)c3ccc4c(c3)oc(=O)n4C)CC2)CC1	-1	9	-5	0	-16	-1
CCc1cc(C(=O)c2ccc(OC)cc2)c(NC(=O)CCC(=O)O)s1	3	-42*	-6	0	27	0
Cc1ccc(/C=N\NC(=O)COc2ccc(C)cc2[N+](=O)[O-])cc1	4	3	.	43*	-6	.
O=C(N/N=C/c1ccc(N2CCOCC2)cc1)c1ccccc1NS(=O)(=O)c1cccs1	-6	-40*	0	0	-7	.
Cc1ccccc1NC(=O)c1ccc(OCC(=O)Nc2ccccc2F)cc1	0	8	.	43*	-4	.
COc1cccc(C(=O)C2CCCN(C(=O)c3ccc(C#CC(C)(C)O)cc3)C2)c1 (stereo not given)	-2	-14	.	0	-2	.
O=C(COc1ccc(Br)cc1)N1CCCCCC1	.	.	3	.	.	-1
CCCCNC(=O)N(O)C1N(/N=C/c2ccco2)C(=S)SC1(C)C (stereo not given)	-1	8	.	0	-6	1
Cc1ccnc(SCC(=O)c2cc3ccccc3o2)n1	-1	3	3	0	-10	2
Cn1nccc1C(=O)N/N=C/c1ccccc1[N+](=O)[O-]	1	-2	.	0	-16	-3
Cc1ccc(S(=O)(=O)N2C[C@H]3[C@H]4C(=O)N(C5CCCCC5)C(=O)[C@H]4CC(=O)[C@H]3[C@@H]2c2ccccc2Cl)cc1	.	5	-4	0	59*	-5
CCN(CC)CCNC(=O)CCCCn1c(=S)[nH]c2c([nH]c3ccc(OC)cc32)c1=O	.	.	-4	.	-16	-2
CCCCOc1ccc(C(=O)NCCc2ccccc2)cc1	-2	-7	.	0	-64	-3
Cc1cc(OCC(=O)N2CCc3ccccc3C2)c(C)cc1Br	-4	-27	2	18*	-3	1
CC(C)NC(=O)N(C)C[C@H]1Oc2c(NC(=O)C3CCCCC3)cccc2C(=O)N([C@H](C)CO)C[C@H]1C	2	2	.	-1	-2[16.7 µM]	114*
COc1ccc(C(=O)C2CCCN(Cc3ccc4nonc4c3)C2)cc1OC (stereo not given)	-5	-6	-9	0	7	0
C[C@@H]1CN([C@@H](C)CO)C(=O)c2cccc(NC(=O)Nc3ccc(C(F)(F)F)cc3)c2O[C@@H]1CN(C)Cc1ccc(Oc2ccccc2)cc1	-4	0	18	0	-34[16.7 µM]	-2
O=C(N[C@@H](Cc1cccnc1)C(=O)N1CCC[C@H]1C(=O)NCCc1ccccc1Cl)c1cccs1	4	-17*	.	0	-39	.
COc1ccc(N2CCN(C(=O)c3[nH]c(C(F)(F)F)nc3-c3ccccc3)CC2)cc1	.	-26*	10	-1	-15	2
O=C1/C(=C/c2cccs2)SC(=S)N1CC(=O)N1CCCCC1CCO (stereo not given)	0	-25*	.	0	1	2
Cc1cccc(C)c1-n1nnnc1C(c1ccnc2ccccc12)N(CCC#N)Cc1ccccc1 (stereo not given)	-1	3	.	0	7	.
O=C(Cc1c(F)cccc1Cl)Nc1cccnc1	1	5	-2	0	.	2
NC(N)=Nc1nc(CSCC/C(N)=N/S(N)(=O)=O)cs1	-1	.	-7	0	1	0
CCOC(=O)C1=C(C)N(C)C(=O)NC1c1cc2c(cc1[N+](=O)[O-])OCO2 (stereo not given)	3	2	7	44*	-6	1
SMILES	ERAP1 HTS inh	Ecoli rRNA inh	PGC1a acetyl inh	FGF22 binding	Env fusion inh	Cneo AK release
O=C(CC(=O)c1cc(Cl)ccc1O)c1ccccc1	5	-27*	-9	0	.	1
COc1ccc2c(-c3ccccc3)cc(SCC(=O)N(C)C)nc2c1	3	-49*	-21	0	26	.
CC(C)c1ccc(OCC(=O)NNC(=O)c2cnccn2)cc1	-2	-28*	.	0	18	.
CCN(CC)S(=O)(=O)c1cccc(NC(=O)COc2ccc(F)cc2Br)c1	-2	-27*	.	0	-6	.
Cn1c(SCCOc2ccccc2F)nc2ccccc2c1=O	-2	-28*	.	0	10	.
O=C1[C@H](Cc2ccccc2)NCCCC[C@H](c2ccco2)N1Cc1ccccc1	-5	-29	1	-1	74*	-3
O=C(Nc1ccccc1)OCCOc1ccc(Cl)cc1Cl	5	-16	4	44*	.	0
CCCn1nc(C(=O)N(C)CC(=O)Nc2ccc(OCC)c(OCC)c2)c2ccccc2c1=O	-1	3	0	0	.	0
CCc1cccc(NC(=O)CN(c2ccc(OC)cc2)S(=O)(=O)c2c(C)n[nH]c2C)c1	.	.	0	.	-48	-1
C[C@@H]1CN([C@@H](C)CO)C(=O)c2cc(NC(=O)C3CCCCC3)ccc2O[C@@H](C)CCCCO[C@H]1CN(C)C(=O)c1ccccc1	1	0	-1	29*	-7[16.7 µM]	0
CC(C)CC#Cc1cnc2c(c1)C(=O)N([C@@H](C)CO)C[C@H](C)[C@H](CN(C)C(=O)c1ccc3c(c1)OCO3)O2	-1	-1	13	0	4[16.7 µM]	85*
COc1ccccc1-c1ccc(SCc2ccccc2)nn1	0	-33*	-12	0	-27	.
Cc1c(NS(=O)(=O)c2ccc(Br)cc2)c(=O)n(-c2ccccc2)n1C	1	0	.	0	3	-1
CC(C)N(C(=O)Cn1cc(SCC(=O)NCc2ccco2)c2ccccc21)C(C)C	1	-4	-3	1.7*	32	-3
